The results in this text go back to ChEMBL document CHEMBL1833936, “7-azaindenoisoquinolines as topoisomerase I inhibitors and potential anticancer agents” (J Med Chem, 2011).

For data set [1], the system named is HOP-62. The experiment in a line: Cytotoxicity against human HOP62 cells after 48 hrs by SRB assay. The settings on record: HOP-62, 48 h. The format is functional. An outline of the steps: (§1)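 NCI 60-cell-line screen. Cells incubated 48 h with five 10-fold dilutions starting at 100 μM, then stained with sulforhodamine B. Optical density relative to control plotted against log concentration.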

In data set [2] the test system is OVCAR-3. The experiment in a line: Cytotoxicity against human OVCAR3 cells after 48 hrs by SRB assay. The following applies: OVCAR-3, 48 h. It counts as functional. Put shortly: as §1
In data set [3] the test system is UACC-62. The data set can be described thus: Cytotoxicity against human UACC62 cells after 48 hrs by SRB assay. The format is functional. The following applies: UACC-62, 48 h. Put shortly: as §1
In data set [4] the test system is DU-145. The experiment in a line: Cytotoxicity against human DU145 cells after 48 hrs by SRB assay. The format is functional. The following applies: DU-145, 48 h. Put shortly:
as §1

In data set [5] the test system is MCF7. The experiment in a line: Cytotoxicity against human MCF7 cells after 48 hrs by SRB assay. It counts as functional. The following applies: MCF7, 48 h. Put shortly: as §1
Data set [6] relates to SF-539. The experiment in a line: Cytotoxicity against human SF539 cells after 48 hrs by SRB assay. The format is functional. The following applies: SF-539, 48 h. An outline of the steps:
as §1

Data set [7] concerns the target T1, DNA topoisomerase 1 (Homo sapiens) (UniProt P11387).
T1 sequence (whole entry): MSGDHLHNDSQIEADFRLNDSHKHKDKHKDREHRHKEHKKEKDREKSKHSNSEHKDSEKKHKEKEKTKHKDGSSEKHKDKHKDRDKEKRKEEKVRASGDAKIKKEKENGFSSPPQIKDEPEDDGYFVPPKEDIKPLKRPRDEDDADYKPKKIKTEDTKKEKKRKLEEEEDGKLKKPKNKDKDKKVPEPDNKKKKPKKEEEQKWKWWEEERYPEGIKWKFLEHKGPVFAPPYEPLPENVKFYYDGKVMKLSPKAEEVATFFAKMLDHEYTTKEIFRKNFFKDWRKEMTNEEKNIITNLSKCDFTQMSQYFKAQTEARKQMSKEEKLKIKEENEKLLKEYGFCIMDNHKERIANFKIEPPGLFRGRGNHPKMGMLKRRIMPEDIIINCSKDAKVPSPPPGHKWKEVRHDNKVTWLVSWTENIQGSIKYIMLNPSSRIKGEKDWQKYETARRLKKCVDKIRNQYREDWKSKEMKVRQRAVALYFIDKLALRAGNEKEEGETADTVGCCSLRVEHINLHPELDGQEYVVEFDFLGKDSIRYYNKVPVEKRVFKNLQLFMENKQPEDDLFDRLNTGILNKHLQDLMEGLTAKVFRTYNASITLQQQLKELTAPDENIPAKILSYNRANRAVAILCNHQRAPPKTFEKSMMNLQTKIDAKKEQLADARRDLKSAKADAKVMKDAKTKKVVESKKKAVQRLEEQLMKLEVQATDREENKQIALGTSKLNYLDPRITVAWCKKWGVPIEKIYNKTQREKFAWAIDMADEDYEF
The experiment in a line: Inhibition of human topoisomerase 1 assessed as inhibition of radiolabeled DNA fragment cleavage 0.1 to 100 uM after 20 mins by gel-based phosphoimaging relative to control. Put shortly:
(§2)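 Human recombinant Top1 purified from baculovirus. About 2 nM 117-bp DNA substrate, 3′-end-labeled with [α-32P]-dGTP by Klenow fill-in. Stopped with 0.5% SDS and formamide loading dye; 20% denaturing PAGE, phosphoimager. Tested at 0.1, 1, 10 and 100 μM.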

The test system of data set [8] is SN12C. The data set can be described thus: Cytotoxicity against human SN12C cells after 48 hrs by SRB assay. The format is functional. Put shortly:
as §1

The test system of data set [9] is HCT-116. The experiment in a line: Cytotoxicity against human HCT116 cells after 48 hrs by SRB assay. It counts as functional. The settings on record: HCT-116, 48 h. An outline of the steps: as §1
Data set [10] deals with T1, DNA topoisomerase 1 (Homo sapiens). The data set can be described thus: Inhibition of human topoisomerase 1-mediated DNA relaxation assessed as DNA intercalation at compound concentration above 3 uM after 30 mins by gel electrophoresis relative to control. An outline of the steps:
(§3)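 Two-step unwinding assay. SV40 DNA first fully relaxed with excess Top1 for 15 min at 37 °C without drug. Relaxed DNA then incubated 30 min at 37 °C with drug at 1, 3, 10, 30 or 100 μM. Control was a further 30 min incubation at 37 °C without drug. Products resolved on gel.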

Data set [11] has the same target. The experiment in a line: Inhibition of human topoisomerase 1-mediated DNA relaxation assessed as DNA intercalation at 100 uM after 30 mins by gel electrophoresis relative to control. An outline of the steps:
as §3

A short description of data set [12]: Aqueous solubility at pH 7.5 after 24 hrs by HPLC. The format is physicochemical. An outline of the steps: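 Solid sample (4–10 mg) shaken in 1 M Tris buffer pH 7.5 for 24 h at 25 °C, then centrifuged and supernatant filtered. Supernatant analysed by reverse-phase C18 HPLC eluting methanol (1% TFA)/water 90:10. Concentration from one-point calibration against buffer solutions of known concentration.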

Data set [13] concerns the target T1, DNA topoisomerase 1 (Homo sapiens). The experiment in a line: Inhibition of human topoisomerase 1 assessed as inhibition of radiolabeled DNA fragment cleavage after 20 mins by gel-based phosphoimaging relative to control. Put shortly:
as §2

The target is the same in data set [14]. The data set can be described thus: Inhibition of human topoisomerase 1 assessed as inhibition of radiolabeled DNA fragment cleavage up to 100 uM after 20 mins by gel-based phosphoimaging relative to control. Put shortly: as §2
Data set [15] shares this target. The experiment in a line: Inhibition of human topoisomerase 1-mediated DNA relaxation assessed as DNA intercalation at 1 to 100 uM after 30 mins by gel electrophoresis relative to control. An outline of the steps:
as §3

In brackets after ≈: the same amount, converted by molar mass. Activity calls are given as the source filed them. The rule behind the calls is not given here.

Turning to `CN(C)CCCn1c2c(c3ccc([N+](=O)[O-])cc3c1=O)C(=O)c1cccnc1-2`, the GI50 in data set [1] stood at 2.35 µM; in [2] it was 2290 nM; in data set [3], 3.31 µM; in data set [4], 930 nM; in [5] it was 360 nM; in data set [6] it was 2690 nM. For the same compound, the concentration for 50% growth inhibition (GI50) in data set [8] came out at 1000 nM; in data set [9], 440 nM. The inhibition result in data set [7] is “Active”.

As for `COc1cc2c3c(n(CCCN(C)C)c(=O)c2cc1OC)-c1ncccc1C3=O`, the Activity entry in data set [10] was “Dose-dependent effect”. Moreover, the GI50 in data set [1] came out at 3.39 µM; in data set [2], 3550 nM; in [3], 13.2 µM; in data set [4], 1700 nM; in [5], 440 nM; in data set [6] it was 4070 nM. Moreover, the 50% growth inhibitory concentration (GI50) in data set [8] stood at 3160 nM; in data set [9], 1580 nM. Moreover, the outcome in data set [11] was Active. The inhibition result in [7] is “Active”. In addition, in [12], the concentration in solution (solubility at 24 h) was 100 mM (≈ 39.3 mg/mL).

Consider `O=C1c2cccnc2-c2c1c1ccccc1c(=O)n2CCCn1ccnc1`, for which the GI50 in [1] turned out to be 7.24 µM; in [2], 8710 nM; in data set [3], 35.5 µM; in [4], 2880 nM; in [5] it was 3390 nM; in [6], 5130 nM. In addition, the GI50 in data set [8] was determined as 3720 nM; in data set [9], 1200 nM. In [7], the inhibition entry is “Active”.

Turning to `COc1cc2c3c(n(C)c(=O)c2cc1OC)-c1cc2c(cc1C3=O)OCO2`, the GI50 in data set [1] came out at 8.51 µM; in data set [3], 0.56 µM; in [4], 4790 nM; in data set [5] it was 1910 nM; in [6] it was 1660 nM; in data set [9], 11500 nM. Also, the inhibition result in data set [7] was “Active”.

As to `O=C1c2cccnc2-c2c1c1ccccc1c(=O)n2CCCNCCO`, the GI50 stood at 1.41 µM in data set [1]; 1550 nM in [2]; 3.09 µM in [3]; 410 nM in [4]; 480 nM in data set [5]; 870 nM in [6]. The GI50 is 760 nM in data set [8] and 300 nM in data set [9]. Besides, the inhibition result in [7] is “inactive”.

Regarding `COc1cc2c3c(n(CCCn4ccnc4)c(=O)c2cc1OC)-c1ncccc1C3=O`, the inhibition entry in data set [13] is “Dose-dependent effect”. Moreover, the inhibition entry in data set [14] and in [7] was “Active” each time.

As to `O=C1c2cccnc2-c2c1c1ccc([N+](=O)[O-])cc1c(=O)n2CCCN1CCOCC1`, the inhibition result in [7] was “Active”.

With `CN(C)CCCn1c2c(c3ccc([N+](=O)[O-])cc3c1=O)C(=O)c1ccccc1-2`, the GI50 in [2] turned out to be 32400 nM; in data set [5] it was 240 nM. The inhibition result in data set [7] was “Active”.

With `COc1cc2c3c(n(CCCNCCO)c(=O)c2cc1OC)-c1ncccc1C3=O`, the GI50 is 0.3 µM in [1]; 340 nM in data set [2]; 0.12 µM in data set [3]; 320 nM in data set [4]; 74 nM in data set [5]; 260 nM in [6]. In addition, the GI50 turned out to be 230 nM in data set [8] and 150 nM in data set [9]. In [7], the inhibition result is “Active”.

Regarding `COc1cc2c3c(n(CCCN(C)C)c(=O)c2cc1OC)-c1ccccc1C3=O`, the GI50 in [1] was determined as 11.5 µM; in [5], 6170 nM; in [6], 6170 nM; in [8] it was 11000 nM. The inhibition result in data set [7] was “Active”. For the same compound, the concentration in solution in data set [12] (solubility at 24 h) came to 60 mM (≈ 23.5 mg/mL).

Regarding `CN(C)CCCn1c2c(c3ccccc3c1=O)C(=O)c1ccccc1-2`, the 50% growth inhibitory concentration (GI50) is 1660 nM in data set [2] and 550 nM in data set [5]. Also, the inhibition entry in data set [7] was “Active”. In [12], this compound displayed a solubility at 24 h of 0.28 mM (≈ 0.0931 mg/mL).

On to `CN(C)CCCn1c2c(c3ccccc3c1=O)C(=O)c1cccnc1-2`, for which the GI50 in data set [1] worked out at 1.51 µM; in [2] it was 2570 nM; in data set [3], 2.69 µM; in data set [4] it was 1350 nM; in data set [5], 250 nM; in data set [6], 1910 nM. The GI50 stood at 810 nM in data set [8] and 410 nM in data set [9]. In addition, the inhibition entry in data set [7] was “Active”. Further, the solubility at 24 h in [12] was found to be 24 mM (≈ 8 mg/mL).

As to `O=C1c2cccnc2-c2c1c1ccccc1c(=O)n2CCCN1CCOCC1`, the 50% growth inhibitory concentration (GI50) in data set [1] is 35.5 µM; in data set [2], 28200 nM; in data set [3], above 100 µM; in data set [4], 3550 nM; in data set [5], 2750 nM; in [6], 5620 nM. Further, the concentration for 50% growth inhibition (GI50) in [8] turned out to be 5370 nM; in [9] it was 1860 nM. In addition, the inhibition entry in data set [7] is “Active”.

In the case of `COc1cc2c3c(n(CCCN4CCOCC4)c(=O)c2cc1OC)-c1ncccc1C3=O`, the GI50 in [1] was determined as 0.3 µM; in data set [2], 370 nM; in data set [3], 0.095 µM; in data set [4], 310 nM; in [5] it was 52 nM; in data set [6], 290 nM. The GI50 is 520 nM in data set [8] and 220 nM in data set [9]. Further, the inhibition entry in data set [13] is “Dose-dependent effect”. Also, the outcome in [15] was inactive. The inhibition result in [14] and in [7] was “Active” throughout.

For the compound `COc1cc2c3c(n(CCCN)c(=O)c2cc1OC)-c1ncccc1C3=O`, the concentration for 50% growth inhibition (GI50) in [1] is 3.02 µM; in data set [2], 1580 nM; in data set [3] it was 8.13 µM; in data set [4] it was 1620 nM; in data set [5], 49000 nM; in data set [6] it was 2190 nM. Further, the GI50 in data set [8] stood at 2880 nM; in data set [9] it was 380 nM. Also, the inhibition result in data set [7] was “Active”.

Take `CC[C@@]1(O)C(=O)OCc2c1cc1n(c2=O)Cc2cc3ccccc3nc2-1` [CAMPTOTHECIN]: the GI50 in data set [5] amounted to 13 nM.
